Source: ChEMBL document CHEMBL1135729, “Synthesis and biological evaluation of a new set of pyrazolo[1,5-c]quinazoline-2-carboxylates as novel excitatory amino acid antagonists” (J Med Chem, 2002)

Assays:
[1] = target: T1, Glutamate receptor ionotropic, NMDA 1 (Rattus norvegicus, UniProt P35439); test: Displacement of [3H]glycine from N-methyl-D-aspartate glutamate receptor 1 in rat cortical membranes; type: cell membranes, Membrane
[2] = target: Glutamate receptor ionotropic, kainate (Rattus norvegicus) (UniProt P22756+Q01812+P42260+P42264+Q63273); test: Percent Inhibition of specific [3H]KA binding to Ionotropic glutamate receptor in rat cortical membranes.; type: cell membranes; design: concentration or dose not given beside the values; details: Membrane; concentration not given here
Method in brief: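 Membranes resuspended (0.5 mg protein/mL) in 0.05 M Tris-citrate, pH 7.4, preincubated at 37 °C for 30 min, then washed three times in ice-cold buffer. Binding run on ice for 60 min with 5 nM [3H]kainate; nonspecific binding defined with 1 mM glutamate. Separation by GF/C filtration.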

[3] = target: Glutamate receptor ionotropic, AMPA (Rattus norvegicus) (UniProt P19491+P19492+P19493+P19490); test: Percent Inhibition by displacing [3H]AMPA from Ionotropic glutamate receptor AMPA specific binding sites in rat cortical membranes; type: cell membranes; design: concentration or dose not given beside the values; details: concentration not given here
[4] = target: T2, Glutamate receptor ionotropic, AMPA (Rattus norvegicus, UniProt P19490+P19491+P19492+P19493); test: Displacement of [3H]AMPA from Ionotropic glutamate receptor AMPA in rat cortical membranes.; type: cell membranes, Membrane
[5] = target: Glutamate receptor ionotropic, NMDA 1 (Rattus norvegicus) (UniProt P35439); test: (§1) Percent Inhibition by displacing [3H]glycine of N-methyl-D-aspartate glutamate receptor 1 in rat cortical membranes; type: cell membranes; design: concentration or dose not given beside the values; details: Membrane; concentration not given here
[6] = target: Glutamate receptor ionotropic, kainate; test: Inhibition of specific binding […] by displacing [3H]KA, from specific binding sites of Ionotropic glutamate receptor ionotropic kainate in rat cortical membranes; type: cell membranes, Membrane
Method in brief: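 Rat cortical membranes preincubated at 0.5 mg protein/mL in 0.05 M Tris-citrate pH 7.4, 37 °C for 30 min, then washed thrice in ice-cold buffer. Binding on ice for 60 min with 5 nM [3H]kainate, 0.2-0.3 mg protein per assay. Nonspecific binding defined with 1 mM glutamate. Filtration separation.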

Mus musculus [7] = organism: Mus musculus; test: Concentration that inhibits by 50% depolarization induced by 5M NMDA; type: functional
Method in brief: (§2)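 Cortical wedge preparation (per Mannaioni et al.). AMPA or NMDA (5 μM) applied for 2 min every 15 min until control peaks were stable, then wedges continuously superfused with antagonist while agonist pulses continued. Afterwards, washout with antagonist-free Krebs and agonist applied every 15 min for 30-60 min to confirm recovery. dc potential between two compartments recorded via Ag/AgCl electrodes. IC50 derived against control peaks; mean ± SEM, n = 4.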

Mus musculus [8] = organism: Mus musculus; test: Concentration that inhibits by 50% depolarization induced by 5M AMPA; type: functional; method in brief: as §2
[9] = target: T1, Glutamate receptor ionotropic, NMDA 1; test: as §1; type: cell membranes, Membrane
[10] = target: T1, Glutamate receptor ionotropic, NMDA 1; test: Inhibition by displacing [3H]-Glycine of N-methyl-D-aspartate glutamate receptor 1 in rat cortical membranes; type: cell membranes, Membrane
Glutamate NMDA receptor = test: Inhibition of stimulated [3H](+)-MK-801 binding to N-methyl-D-aspartate glutamate receptor in rat cortical membranes incubated with 10 uM glutamate and 0.1 uM glycine.
[11] = target: T2, Glutamate receptor ionotropic, AMPA; test: Inhibition by displacing [3H]AMPA from Ionotropic glutamate receptor AMPA specific binding sites in rat cortical membranes; type: cell membranes

Ki [1] | inhibition [2] | inhibition [3] | Ki [4] | inhibition [5] | Structure (SMILES) | other results
1.3 µM | 10% | 42% |  |  | COC(=O)c1cc2c3cc(Cl)c(Cl)cc3nc(O)n2n1 | 
4 µM | 9% |  | 8.5 µM |  | COC(=O)C1=NN2C(=O)Nc3cc(Cl)c(Cl)cc3C2C1 (stereo not given) | 
 | 1% | 6% |  | 5% | CCOC(=O)c1cc2n(n1)C(C(=O)O)Nc1cc(Cl)ccc1-2 (stereo not given) | 
0.48 µM |  |  | 2.3 µM |  | O=C(O)c1cc2c3ccc(Cl)cc3nc(O)n2n1 | IC50 [6]: 60 µM
10.6 µM |  |  | 8.2 µM |  | CCOC(=O)c1cc2c3cc([N+](=O)[O-])c(Cl)cc3[nH]c(=O)n2n1 | 
 | 11% | 33% |  | 40% | CCOC(=O)c1cc2c3cc(N)c(Cl)cc3nc(O)n2n1 | 
 | 0% | 12% |  | 15% | CCOC(=O)c1cc2n(n1)C(C(=O)O)Nc1ccccc1-2 (stereo not given) | 
2 µM |  |  | 96 µM |  | O=C(O)C1=NN2C(=O)Nc3ccccc3C2C1 (stereo not given) | IC50 [6]: 19.5 µM
 | 23% |  |  |  | CCOC(=O)c1cc2c3cc([N+](=O)[O-])c(Cl)cc3nc(O)n2n1 | 
 | 13% | 7% |  | 25% | O=C(O)c1cc2n(n1)C(C(=O)O)Nc1cc(Cl)ccc1-2 (stereo not given) | 
 | 15% |  |  |  | CCOC(=O)c1cc2c3ccc(Cl)cc3nc(O)n2n1 | 
0.24 µM | 20% |  | 7.2 µM |  | O=C(O)C1=NN2C(=O)Nc3cc(Cl)ccc3C2C1 (stereo not given) | 
 | 30% | 27% |  | 30% | CCOC(=O)c1cc2c3cc(N)ccc3nc(O)n2n1 | 
 |  |  |  |  | O=C(O)c1nc2c(=O)[nH]c3cc(Cl)c(-n4cnnc4)cc3n2n1 [TQX-173] | Ki [10]: 33.5 µM
 | 24% |  | 26 µM | 35% | O=C(O)c1cc2c3cc([N+](=O)[O-])ccc3nc(O)n2n1 | 
 | 0% | 29% |  | 40% | COC(=O)C1=NN2C(=O)Nc3ccccc3C2C1 (stereo not given) | 
1.41 µM | 26% |  | 12.4 µM |  | O=C(O)c1cc2c3ccccc3nc(O)n2n1 | IC50 (Glutamate NMDA receptor): 10.4 µM
 | 17% |  | 2.65 µM |  | O=C(O)C1=NN2C(=O)Nc3cc(Cl)c(Cl)cc3C2C1 (stereo not given) | Ki [10]: 0.19 µM
 | 12% |  |  |  | CCOC(=O)c1cc2c3ccccc3nc(O)n2n1 | 
 | 4% | 27% |  | 15% | CCOC(=O)c1cc2c3cc([N+](=O)[O-])ccc3nc(O)n2n1 | 
 | 29% |  |  |  | CCOC(=O)c1cc2c3cc(-n4ccc(C=O)c4)c(Cl)cc3nc(O)n2n1 | IC50 (Mus musculus [7]): > 50 µM; Ki [10]: 57 µM; IC50 (Mus musculus [8]): 1 µM; Ki [11]: 1.4 µM
 | 11% | 0% |  | 35% | O=C(O)c1cc2n(n1)C(C(=O)O)Nc1ccccc1-2 (stereo not given) | 
33.3 µM |  |  | 42 µM |  | CCOC(=O)c1cc2c3ccccc3[nH]c(=O)n2n1 | 
10.6 µM | 3% |  | 17.3 µM |  | COC(=O)C1=NN2C(=O)Nc3cc(Cl)ccc3C2C1 (stereo not given) | 
 |  |  |  |  | O=Cc1ccn(-c2cc3c(cc2Cl)nc(O)n2nc(C(=O)O)cc32)c1 | IC50 (Mus musculus [7]): 25 µM; Ki [10]: 8.2 µM; IC50 (Mus musculus [8]): 0.5 µM; IC50 [6]: 5.5 µM; Ki [11]: 0.27 µM
26.5 µM |  |  | 72 µM |  | CCOC(=O)c1cc2c3ccc(Cl)cc3[nH]c(=O)n2n1 | 

Structure (SMILES) | Ki [1] | inhibition [2] | inhibition [3] | Ki [4] | inhibition [5] | other results
O=C(O)c1cc2c3cc(-n4cnnc4)c(Cl)cc3[nH]c(=O)n2n1 |  |  |  | 0.14 µM |  | IC50 (Mus musculus [7]): 20 µM
CCOC(=O)c1cc2c3cc(-n4cnnc4)c(Cl)cc3nc(O)n2n1 |  | 38% |  | 0.87 µM | 18% | IC50 (Mus musculus [7]): > 50 µM; IC50 (Mus musculus [8]): 1.75 µM
O=C(O)c1cc2c3cc(Cl)c(Cl)cc3[nH]c(=O)n2n1 | 0.16 µM |  |  | 2.4 µM |  | IC50 [6]: 41 µM
O=C(O)c1cc2c3cc([N+](=O)[O-])c(Cl)cc3[nH]c(=O)n2n1 |  |  |  | 0.74 µM |  | IC50 [6]: 23 µM; Ki [9]: 1.1 µM
